Results from ChEMBL document CHEMBL4130443, “Targeting breast cancer stem cells by novel HDAC3-selective inhibitors” (Eur J Med Chem, 2017).
Activity calls are given as the source filed them. The calls are words filed in the database; no cut-off is given here.

Assays:
Histone deacetylase 1 [1] = target: T1, Histone deacetylase 1 (Homo sapiens, UniProt Q13547); assay: Inhibition of human HDAC1 using p53 (379 to 382 residues) derived fluorogenic peptide RHKKAc
Histone deacetylase 2 [2] = target: T2, Histone deacetylase 2 (Homo sapiens, UniProt Q92769); assay: Inhibition of human HDAC2 using p53 (379 to 382 residues) derived fluorogenic peptide RHKKAc
Homo sapiens = species: Homo sapiens; assay: Selectivity index, ratio of IC50 for human HDAC1 to IC50 for human HDAC3
[3] = target: Histone deacetylase 3/Nuclear receptor corepressor 2 (HDAC3/NCoR2) (Homo sapiens, UniProt O15379); assay: Inhibition of human HDAC3/NCOR2 using p53 (379 to 382 residues) derived fluorogenic peptide RHKKAc; assay type: protein-complex assay
Histone deacetylase 2 [4] = target: T2, Histone deacetylase 2; assay: Inhibition of human HDAC2 at 1 uM using p53 (379 to 382 residues) derived fluorogenic peptide RHKKAc
Summary of the method: (§1)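 Isoform profiling run by a commercial vendor with compounds at 1 µM. Values are percent inhibition, each the average of two determinations.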

[5] = target: Histone deacetylase 5 (Homo sapiens) (UniProt Q9UQL6); assay: Inhibition of human HDAC5 at 1 uM using Boc-Lys(trifluoroacetyl)-AMC substrate; summary of the method: as §1
[6] = target: T3, Histone deacetylase 8 (Homo sapiens) (UniProt Q9BY41); assay: Inhibition of human HDAC8 at 1 uM using p53 (379 to 382 residues) derived fluorogenic peptide RHKAcKAc; summary of the method: as §1
T3 sequence (whole entry): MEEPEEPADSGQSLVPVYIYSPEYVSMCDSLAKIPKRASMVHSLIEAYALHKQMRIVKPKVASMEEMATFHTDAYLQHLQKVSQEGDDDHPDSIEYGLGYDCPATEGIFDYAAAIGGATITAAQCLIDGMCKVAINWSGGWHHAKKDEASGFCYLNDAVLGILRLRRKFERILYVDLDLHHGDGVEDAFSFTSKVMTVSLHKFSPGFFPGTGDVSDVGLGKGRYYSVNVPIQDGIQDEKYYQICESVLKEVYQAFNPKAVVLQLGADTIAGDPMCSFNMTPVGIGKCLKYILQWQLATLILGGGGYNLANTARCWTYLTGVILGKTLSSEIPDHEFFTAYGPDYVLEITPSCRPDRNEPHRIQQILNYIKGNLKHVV

[7] = target: Histone deacetylase 4 (Homo sapiens) (UniProt P56524); assay: Inhibition of human HDAC4 at 1 uM using Boc-Lys(trifluoroacetyl)-AMC substrate; summary of the method: as §1
[8] = target: T4, Protein deacetylase HDAC6 (Homo sapiens) (UniProt Q9UBN7); assay: Inhibition of human HDAC6 at 1 uM using p53 (379 to 382 residues) derived fluorogenic peptide RHKKAc; summary of the method: as §1
T4 sequence (whole entry): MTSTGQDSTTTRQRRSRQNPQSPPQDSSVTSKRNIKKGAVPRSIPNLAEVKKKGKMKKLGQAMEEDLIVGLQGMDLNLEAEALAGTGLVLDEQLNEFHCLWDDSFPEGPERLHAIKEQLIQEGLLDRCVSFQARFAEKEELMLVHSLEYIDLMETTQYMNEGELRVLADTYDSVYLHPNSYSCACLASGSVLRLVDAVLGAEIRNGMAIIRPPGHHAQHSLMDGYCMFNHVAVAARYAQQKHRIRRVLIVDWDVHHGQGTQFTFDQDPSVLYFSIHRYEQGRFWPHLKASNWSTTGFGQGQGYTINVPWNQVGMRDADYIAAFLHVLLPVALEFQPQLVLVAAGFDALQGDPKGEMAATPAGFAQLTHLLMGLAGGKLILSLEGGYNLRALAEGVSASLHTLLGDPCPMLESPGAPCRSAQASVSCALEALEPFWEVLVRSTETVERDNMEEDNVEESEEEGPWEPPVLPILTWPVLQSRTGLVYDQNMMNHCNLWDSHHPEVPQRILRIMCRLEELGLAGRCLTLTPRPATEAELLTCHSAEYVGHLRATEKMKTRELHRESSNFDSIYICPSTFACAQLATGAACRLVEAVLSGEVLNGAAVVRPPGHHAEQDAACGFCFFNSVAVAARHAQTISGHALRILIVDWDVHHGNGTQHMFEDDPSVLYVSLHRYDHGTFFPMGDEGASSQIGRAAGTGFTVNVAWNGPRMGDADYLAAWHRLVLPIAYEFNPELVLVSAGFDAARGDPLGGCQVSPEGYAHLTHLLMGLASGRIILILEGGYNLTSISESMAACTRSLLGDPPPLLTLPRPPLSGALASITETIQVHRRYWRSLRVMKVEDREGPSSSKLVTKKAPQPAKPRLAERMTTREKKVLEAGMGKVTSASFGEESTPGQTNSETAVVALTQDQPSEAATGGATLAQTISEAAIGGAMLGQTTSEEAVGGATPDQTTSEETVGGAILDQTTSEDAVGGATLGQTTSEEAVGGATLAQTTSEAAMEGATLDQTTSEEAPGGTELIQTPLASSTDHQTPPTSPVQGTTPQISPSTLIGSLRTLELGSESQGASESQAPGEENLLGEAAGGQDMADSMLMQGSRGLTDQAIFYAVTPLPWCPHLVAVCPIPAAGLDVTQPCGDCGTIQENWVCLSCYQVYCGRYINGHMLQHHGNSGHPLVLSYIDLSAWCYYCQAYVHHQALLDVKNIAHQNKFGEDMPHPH

Histone deacetylase 1 [9] = target: T1, Histone deacetylase 1; assay: Inhibition of human HDAC1 at 1 uM using p53 (379 to 382 residues) derived fluorogenic peptide RHKKAc; summary of the method: as §1
[10] = target: Histone deacetylase 3/Nuclear receptor corepressor 2 (HDAC3/NCoR2) (Homo sapiens) (UniProt O15379+Q9Y618); assay: Inhibition of human HDAC3/NCOR2 at 1 uM using p53 (379 to 382 residues) derived fluorogenic peptide RHKKAc; assay type: protein-complex assay; summary of the method: as §1
[11] = target: T4, Protein deacetylase HDAC6 (Homo sapiens); assay: Inhibition of HDAC6 in human MDA-MB-231 cells assessed as increase in histone H3K9 acetylation at 0.1 to 2.5uM incubated for 48 hrs by Western blot method; assay type: cell-based; conditions: in the assay text read “tubulin acetylation” for “histone H3K9 acetylation”
Summary of the method: (§2)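 Cells treated 48 h at the indicated concentrations, with a reference HDAC inhibitor at 0.25 µM as positive control on each blot. Lysed in 1% SDS, 10 mM EDTA, 50 mM Tris-HCl pH 8.1 with protease/phosphatase inhibitors, then sonicated. Equal protein by SDS-PAGE on nitrocellulose. Primary antibodies 1:1000 overnight at 4°C, HRP secondary, ECL. Blots for pan-H3 and H3K9 acetylation, tubulin acetylation and Notch1.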

[12] = target: T3, Histone deacetylase 8 (Homo sapiens); assay: Inhibition of HDAC8 in human MDA-MB-231 cells assessed as reduction in Notch1 expression at 0.1 to 2.5uM incubated for 48 hrs by Western blot method; assay type: cell-based; summary of the method: as §2

T1 sequence (Q13547 whole entry, the tested form may be a part): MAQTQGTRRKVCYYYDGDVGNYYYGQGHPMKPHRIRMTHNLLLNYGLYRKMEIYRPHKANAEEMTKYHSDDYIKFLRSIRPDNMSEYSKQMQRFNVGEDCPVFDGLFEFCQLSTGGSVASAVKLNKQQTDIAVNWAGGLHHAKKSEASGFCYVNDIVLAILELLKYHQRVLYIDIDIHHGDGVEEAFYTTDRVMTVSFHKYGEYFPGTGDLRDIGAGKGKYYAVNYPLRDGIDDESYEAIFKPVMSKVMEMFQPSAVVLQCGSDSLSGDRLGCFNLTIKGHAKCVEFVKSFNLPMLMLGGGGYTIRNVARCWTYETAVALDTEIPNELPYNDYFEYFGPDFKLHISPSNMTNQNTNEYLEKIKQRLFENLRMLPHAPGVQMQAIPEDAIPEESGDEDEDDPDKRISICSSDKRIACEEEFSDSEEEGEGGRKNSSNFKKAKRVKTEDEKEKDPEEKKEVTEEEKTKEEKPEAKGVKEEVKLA
T2 sequence (Q92769 whole entry, the tested form may be a part): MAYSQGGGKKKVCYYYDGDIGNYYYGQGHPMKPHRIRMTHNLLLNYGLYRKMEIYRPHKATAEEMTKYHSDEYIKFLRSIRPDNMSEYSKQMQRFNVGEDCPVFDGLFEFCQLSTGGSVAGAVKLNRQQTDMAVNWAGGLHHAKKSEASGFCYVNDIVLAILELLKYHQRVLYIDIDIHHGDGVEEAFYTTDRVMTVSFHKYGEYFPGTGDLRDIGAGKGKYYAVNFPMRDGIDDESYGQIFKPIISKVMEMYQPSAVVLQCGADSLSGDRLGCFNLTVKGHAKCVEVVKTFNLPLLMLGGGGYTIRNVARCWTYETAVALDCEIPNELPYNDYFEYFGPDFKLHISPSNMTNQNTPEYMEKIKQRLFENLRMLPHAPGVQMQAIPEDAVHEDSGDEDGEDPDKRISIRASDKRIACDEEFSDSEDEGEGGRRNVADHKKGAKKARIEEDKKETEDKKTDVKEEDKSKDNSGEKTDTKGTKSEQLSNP
Chain of Histone deacetylase 5 (Homo sapiens) (Q9UQL6 whole entry, the tested form may be a part): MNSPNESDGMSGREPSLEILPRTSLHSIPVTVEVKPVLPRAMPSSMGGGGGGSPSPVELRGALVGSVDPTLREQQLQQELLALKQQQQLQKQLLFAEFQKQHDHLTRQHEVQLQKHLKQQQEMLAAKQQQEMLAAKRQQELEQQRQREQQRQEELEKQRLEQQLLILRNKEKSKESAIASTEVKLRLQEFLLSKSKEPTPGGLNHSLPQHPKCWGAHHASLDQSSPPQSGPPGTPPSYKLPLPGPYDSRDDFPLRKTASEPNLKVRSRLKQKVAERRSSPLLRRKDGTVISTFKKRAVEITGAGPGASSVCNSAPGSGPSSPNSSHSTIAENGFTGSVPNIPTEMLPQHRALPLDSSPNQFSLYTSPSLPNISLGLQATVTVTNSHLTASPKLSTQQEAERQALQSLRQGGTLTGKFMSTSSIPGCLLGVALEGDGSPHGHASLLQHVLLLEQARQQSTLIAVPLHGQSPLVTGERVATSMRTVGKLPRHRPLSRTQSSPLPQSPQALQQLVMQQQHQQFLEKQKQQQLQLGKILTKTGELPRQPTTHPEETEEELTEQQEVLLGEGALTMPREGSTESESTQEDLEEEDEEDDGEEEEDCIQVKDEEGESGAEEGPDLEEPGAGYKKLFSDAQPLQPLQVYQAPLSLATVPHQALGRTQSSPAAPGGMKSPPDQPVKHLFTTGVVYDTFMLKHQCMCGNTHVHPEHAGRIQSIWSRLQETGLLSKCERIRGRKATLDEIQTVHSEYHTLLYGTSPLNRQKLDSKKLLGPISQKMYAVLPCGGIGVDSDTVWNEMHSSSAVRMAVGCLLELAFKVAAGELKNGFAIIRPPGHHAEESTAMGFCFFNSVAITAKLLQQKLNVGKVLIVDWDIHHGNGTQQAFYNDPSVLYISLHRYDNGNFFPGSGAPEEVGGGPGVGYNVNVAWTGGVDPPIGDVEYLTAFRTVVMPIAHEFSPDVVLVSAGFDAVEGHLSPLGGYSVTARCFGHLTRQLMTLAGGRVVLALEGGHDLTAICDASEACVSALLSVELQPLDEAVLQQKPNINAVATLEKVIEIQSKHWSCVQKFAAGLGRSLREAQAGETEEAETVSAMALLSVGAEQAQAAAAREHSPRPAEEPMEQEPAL
Chain of Histone deacetylase 3/Nuclear receptor corepressor 2 (HDAC3/NCoR2) (O15379 whole entry, the tested form may be a part): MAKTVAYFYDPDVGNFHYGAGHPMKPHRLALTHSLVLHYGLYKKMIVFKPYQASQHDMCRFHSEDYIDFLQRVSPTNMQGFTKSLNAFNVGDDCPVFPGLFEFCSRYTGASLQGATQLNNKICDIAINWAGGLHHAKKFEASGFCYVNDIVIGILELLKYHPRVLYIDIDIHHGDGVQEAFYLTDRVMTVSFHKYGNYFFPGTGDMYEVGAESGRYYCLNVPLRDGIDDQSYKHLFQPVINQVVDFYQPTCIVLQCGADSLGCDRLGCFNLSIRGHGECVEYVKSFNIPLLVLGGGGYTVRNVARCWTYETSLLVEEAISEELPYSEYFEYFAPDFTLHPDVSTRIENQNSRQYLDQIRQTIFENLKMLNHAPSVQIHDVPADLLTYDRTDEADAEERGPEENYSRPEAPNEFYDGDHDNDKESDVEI
Chain of Histone deacetylase 3/Nuclear receptor corepressor 2 (HDAC3/NCoR2) (Q9Y618 whole entry, further chain, the tested form may be a part): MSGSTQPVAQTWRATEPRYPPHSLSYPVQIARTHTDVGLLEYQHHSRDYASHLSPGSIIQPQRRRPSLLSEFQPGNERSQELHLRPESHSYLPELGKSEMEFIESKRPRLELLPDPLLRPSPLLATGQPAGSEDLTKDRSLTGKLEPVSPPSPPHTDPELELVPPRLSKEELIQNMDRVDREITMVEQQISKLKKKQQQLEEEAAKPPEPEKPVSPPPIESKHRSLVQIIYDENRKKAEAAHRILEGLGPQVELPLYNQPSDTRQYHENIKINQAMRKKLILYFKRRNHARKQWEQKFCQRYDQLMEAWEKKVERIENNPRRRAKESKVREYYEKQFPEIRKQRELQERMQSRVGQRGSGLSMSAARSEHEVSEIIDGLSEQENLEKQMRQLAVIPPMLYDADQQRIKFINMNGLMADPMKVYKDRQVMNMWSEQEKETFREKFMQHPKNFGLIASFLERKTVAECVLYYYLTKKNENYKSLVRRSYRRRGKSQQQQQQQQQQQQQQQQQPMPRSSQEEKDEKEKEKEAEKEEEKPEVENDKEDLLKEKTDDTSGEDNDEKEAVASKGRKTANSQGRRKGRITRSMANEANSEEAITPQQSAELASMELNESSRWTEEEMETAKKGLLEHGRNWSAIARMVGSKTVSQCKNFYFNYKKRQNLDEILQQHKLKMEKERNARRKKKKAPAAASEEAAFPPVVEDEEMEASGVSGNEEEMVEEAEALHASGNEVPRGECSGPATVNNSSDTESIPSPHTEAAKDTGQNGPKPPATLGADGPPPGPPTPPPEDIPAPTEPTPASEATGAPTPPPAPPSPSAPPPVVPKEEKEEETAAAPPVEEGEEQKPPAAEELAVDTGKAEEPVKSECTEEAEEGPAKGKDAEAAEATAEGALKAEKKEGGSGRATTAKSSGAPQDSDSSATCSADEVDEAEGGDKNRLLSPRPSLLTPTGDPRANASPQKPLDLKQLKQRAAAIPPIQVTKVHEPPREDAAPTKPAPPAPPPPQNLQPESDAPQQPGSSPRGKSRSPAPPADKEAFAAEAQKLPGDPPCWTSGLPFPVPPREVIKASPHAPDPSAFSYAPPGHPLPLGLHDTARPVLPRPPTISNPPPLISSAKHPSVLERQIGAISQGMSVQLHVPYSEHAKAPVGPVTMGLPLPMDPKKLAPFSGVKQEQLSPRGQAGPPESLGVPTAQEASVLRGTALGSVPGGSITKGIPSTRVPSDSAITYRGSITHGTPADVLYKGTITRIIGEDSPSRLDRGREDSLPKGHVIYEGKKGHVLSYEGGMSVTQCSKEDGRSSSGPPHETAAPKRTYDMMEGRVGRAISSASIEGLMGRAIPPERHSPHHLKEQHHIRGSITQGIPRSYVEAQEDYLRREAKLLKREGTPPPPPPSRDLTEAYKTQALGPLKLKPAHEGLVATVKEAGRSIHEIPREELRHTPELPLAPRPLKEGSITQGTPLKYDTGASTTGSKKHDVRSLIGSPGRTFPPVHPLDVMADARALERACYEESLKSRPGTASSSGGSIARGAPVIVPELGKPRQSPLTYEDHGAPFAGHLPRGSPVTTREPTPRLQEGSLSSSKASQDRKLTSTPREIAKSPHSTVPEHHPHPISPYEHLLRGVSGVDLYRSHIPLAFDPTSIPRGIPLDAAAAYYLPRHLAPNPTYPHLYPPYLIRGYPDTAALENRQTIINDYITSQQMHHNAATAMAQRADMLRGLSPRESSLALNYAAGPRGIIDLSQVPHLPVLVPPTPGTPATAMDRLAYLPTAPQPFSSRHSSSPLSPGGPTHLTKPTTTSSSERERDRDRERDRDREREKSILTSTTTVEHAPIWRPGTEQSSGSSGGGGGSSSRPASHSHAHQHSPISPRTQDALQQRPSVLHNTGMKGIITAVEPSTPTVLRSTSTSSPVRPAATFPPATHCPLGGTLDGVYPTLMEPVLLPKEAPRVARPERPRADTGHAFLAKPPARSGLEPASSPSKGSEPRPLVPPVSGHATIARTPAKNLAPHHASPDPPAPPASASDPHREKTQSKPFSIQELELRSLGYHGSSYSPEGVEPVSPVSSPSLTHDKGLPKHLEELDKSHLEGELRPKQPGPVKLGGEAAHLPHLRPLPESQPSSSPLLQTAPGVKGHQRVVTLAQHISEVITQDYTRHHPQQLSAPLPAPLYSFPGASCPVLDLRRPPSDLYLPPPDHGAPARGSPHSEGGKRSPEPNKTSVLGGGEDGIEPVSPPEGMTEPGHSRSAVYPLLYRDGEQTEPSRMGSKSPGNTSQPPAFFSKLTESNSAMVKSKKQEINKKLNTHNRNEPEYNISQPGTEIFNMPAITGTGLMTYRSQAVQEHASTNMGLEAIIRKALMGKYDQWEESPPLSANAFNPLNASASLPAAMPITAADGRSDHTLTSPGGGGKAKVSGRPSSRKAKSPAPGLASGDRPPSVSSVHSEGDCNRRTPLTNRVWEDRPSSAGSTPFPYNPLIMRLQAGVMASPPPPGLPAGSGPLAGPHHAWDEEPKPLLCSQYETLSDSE

| IC50 (Histone deacetylase 1 [1]) | IC50 (Histone deacetylase 2 [2]) | Ratio IC50 (Homo sapiens) | IC50 [3] | inhibition (Histone deacetylase 2 [4]) | inhibition [5] | inhibition [6] | inhibition [7] | inhibition [8] | inhibition (Histone deacetylase 1 [9]) | inhibition [10] | inhibition [11] | inhibition [12] | Structure (SMILES) |
| --- | --- | --- | --- | --- | --- | --- | --- | --- | --- | --- | --- | --- | --- |
| 3200 nM | 3400 nM | 13 | 230 nM |  |  |  |  |  |  |  |  |  | C[C@H](C(=O)Nc1ccc(C(=O)Nc2ccc(F)cc2N)cc1)c1ccccc1 |
|  |  |  |  | 4% | 0% | 0% | 3% | 0% | 6% | 0% |  |  | CC(C)[C@@H](C(=O)Nc1ccc(C(=O)Nc2ccc(C(F)(F)F)cc2N)cc1)c1ccccc1 |
| 1200 nM | 1800 nM | 1.2 | 1000 nM | 26% | 0% | 6% | 0% | 0% | 42% | 78% |  |  | CC(C)[C@@H](C(=O)Nc1ccc(C(=O)Nc2ccc(F)cc2N)cc1)c1ccccc1 |
| 1500 nM | 2500 nM |  | 300 nM |  |  |  |  |  |  |  | inactive | inactive | CC(C)[C@H](C(=O)Nc1ccc(C(=O)Nc2ccc(F)cc2N)nc1)c1ccccc1 |
| 1100 nM | 2000 nM |  | 520 nM |  |  |  |  |  |  |  |  |  | Nc1cc(F)ccc1NC(=O)c1ccc(NC(=O)Cc2ccccc2)cn1 |
| 1200 nM | 1100 nM |  | 800 nM |  |  |  |  |  |  |  |  |  | Nc1cc(F)ccc1NC(=O)c1ccc(NC(=O)CCc2ccccc2)cc1 |
| 760 nM | 3000 nM |  | 580 nM |  |  |  |  |  |  |  | inactive | inactive | C[C@@H](C(=O)Nc1ccc(C(=O)Nc2ccc(F)cc2N)nc1)c1ccccc1 |
| 1200 nM | 4900 nM |  | 1000 nM |  |  |  |  |  |  |  |  |  | Nc1cc(F)ccc1NC(=O)c1ccc(NC(=O)C2CC2c2ccccc2)cn1 (stereo not drawn) |
| 1300 nM | 7800 nM |  | > 10000 nM | inactive |  |  |  |  | inactive | inactive |  |  | Nc1cc(F)ccc1NC(=O)c1ccc(NC(=O)CCc2ccccc2)cn1 |
| 1500 nM | 1300 nM |  | 200 nM | 32% | 0% | 5% | 0% | 0% | 41% | 36% |  |  | Nc1cc(F)ccc1NC(=O)c1ccc(NC(=O)Cc2ccc(C(F)(F)F)cc2)cc1 |
| 1400 nM | 2000 nM |  | 130 nM |  |  |  |  |  |  |  | inactive | inactive | C[C@H](C(=O)Nc1ccc(C(=O)Nc2ccc(F)cc2N)nc1)c1ccccc1 |
| > 10000 nM | 8400 nM |  | 1700 nM |  |  |  |  |  |  |  |  |  | CC(C)[C@@H](C(=O)Nc1ccc(C(=O)Nc2ccc(F)cc2N)cn1)c1ccccc1 |
| 610 nM | 4200 nM |  | 530 nM |  |  |  |  |  |  |  |  |  | CC[C@H](C(=O)Nc1ccc(C(=O)Nc2ccc(F)cc2N)nc1)c1ccccc1 |
